Data from PubChem BioAssay.
The source made the active and inactive calls.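 Rule for the calls, unless noted: active = fluorescence slope after compound addition differing from the mean of all tested samples at 99.7% confidence, mostly higher but some lower; inactive = the rest.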

What was measured:
[1] = inhibitors of TNFa-induced NFkB p65 translocation, primary screen, imaging, HUVEC, MLSMR starter and 10KST1 sets (AID 438;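 active = inhibition above 20% together with a positive visual image hit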;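 note: compound added about 3h40 before a 20 min TNFalpha stimulation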;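 for inhibition: signal is the nuclear over cytoplasmic p65 intensity ratio per well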); settings: HUVEC TNFa-induced p65 nuclear translocation; cell count: measured here: nuclei count (cytotoxicity indicator), at 2.08 µM; inhibition: at 2 µM, stronger effect = higher value, 0% TNFa-plus-vehicle, 100% no-TNFa wells
[2] = inhibitors of mutant huntingtin aggregation, primary screen, imaging, exon1htt(103Q)mCFP cells, high-content imaging (AID 483;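 active = visual image review flags a hit and inhibition of aggregation exceeds 20%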;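 note: compound exposure lasted 3 days before fixation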;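 for nuclei count: percent of the per-plate median nuclei count of sample wells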); settings: exon1htt(103Q)mCFP cell line, aggregate imaging, at 2 µM; inhibition of aggregation: stronger effect = higher value; nuclei count: measured here: cell count, toxicity
[3] = inhibitors of E-selectin induction by TNFa, primary screen, imaging, HUVEC, immunofluorescence, MLSMR starter and 10KST1 sets (AID 487;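 active = visually confirmed hit in the image check and inhibition above 20%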;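 for inhibition: signal is fraction of cell area covered by stained E-selectin grains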;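 for nuclei count: 100% = median nuclei count of all wells on the same plate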); settings: HUVEC TNFalpha-induced E-selectin immunofluorescence imaging, at 2 µM; inhibition: stronger effect = higher value; nuclei count: measured here: cell number, toxicity
[4] = molecular target: Voltage-gated potassium channel subunit beta-2 (Rattus norvegicus) (UniProt P62483); experiment: KvBeta enzyme negative modulators, primary screen, biochemical, NADPH fluorescence (AID 622;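 active = fluorescence slope higher than the sample average by over 3 SD, cut at about -0.22 in these data, passing the limit was not always enough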;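 note: slope of raw intensity against log time taken from 70 to 1610 s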); settings: recombinant KvBeta, 4-cyanobenzaldehyde reduction, at 10 µM, stronger effect = higher value
[5] = molecular target: Voltage-gated potassium channel subunit beta-2 (Rattus norvegicus) (UniProt P62483); experiment: KvBeta positive modulators, primary screen, biochemical, NADPH fluorescence (AID 623;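 active = NADPH fluorescence slope more negative than the mean of all samples by about 3 SD, 99.7% confidence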;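 note: fluorescence intensity change per second fitted from 20 to 320 s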); settings: Recombinant KvBeta, NADPH fluorescence decrease slope, 10 min; at 10 µM; stronger effect = lower value
[6] = molecular target: Muscarinic acetylcholine receptor M4 (Homo sapiens) (UniProt P08173); experiment: compounds altering M4/GIRK thallium flux, either direction, primary screen, M4 allosteric agonist project, cell-based, HEK293 M4/GIRK, BTC-AM (AID 625); settings: at 10 µM, actives lie on both sides;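 note: thallium influx through GIRK channels coupled to M4 in HEK293 cells with BTC-AM dye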
Procedure, shortened: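 Material: HEK293 cells with M4 receptor and GIRK channels; Times: cells overnight at 37 °C, BTC-AM loading 1 h, reads 2 min total; Technique: kinetic BTC-AM fluorescence sampled at 1 Hz, 10 s pre-addition baseline; Read-out basis: slope over 15–24 s of trace normalized to starting intensity; Controls: carbachol positive, DMSO negative.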

[7] = inhibitors of Sendai virus-induced IRF3 signaling, primary screen, TLR/RLR signaling modifier project, cell-based, Sendai virus stimulus, luciferase, 10K MLSCN set (AID 602276;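 active = inhibition at or above 50% at 10 µM; inactive = inhibition below 50%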;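 note: firefly luciferase from ISG56 promoter only with Renilla not read in this screen; 0% = Sendai virus plus DMSO and 100% = medium plus DMSO without virus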); settings: HEK293 RL24 IRF3 luciferase reporter, at 10 µM, stronger effect = higher value
[8] = inhibitors of poly I:C-induced TLR3 signaling, primary screen, cell-based, poly I:C stimulus, luciferase, 10K MLSCN set (AID 602277;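 active = inhibition of the reporter signal at or above 50%; inactive = inhibition below 50%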); settings: HEK293-TLR3 RL24 IRF3 luciferase reporter, at 10 µM, stronger effect = higher value

Chain of Muscarinic acetylcholine receptor M4 (Homo sapiens) (P08173 whole entry, looked up): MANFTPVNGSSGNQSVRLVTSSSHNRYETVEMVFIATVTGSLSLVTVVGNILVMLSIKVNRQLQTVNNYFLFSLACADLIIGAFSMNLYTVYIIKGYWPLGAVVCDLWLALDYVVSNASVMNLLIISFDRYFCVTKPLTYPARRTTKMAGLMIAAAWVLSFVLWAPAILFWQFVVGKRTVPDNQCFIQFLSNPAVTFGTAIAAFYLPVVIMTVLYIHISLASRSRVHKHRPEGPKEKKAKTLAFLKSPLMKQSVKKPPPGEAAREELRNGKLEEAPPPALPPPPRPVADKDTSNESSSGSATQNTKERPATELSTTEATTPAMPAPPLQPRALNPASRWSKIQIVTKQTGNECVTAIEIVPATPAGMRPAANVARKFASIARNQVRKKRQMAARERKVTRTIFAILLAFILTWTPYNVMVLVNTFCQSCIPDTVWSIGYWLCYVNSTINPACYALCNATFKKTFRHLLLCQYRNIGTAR
Chain of Voltage-gated potassium channel subunit beta-2 (Rattus norvegicus) (P62483 whole entry, looked up): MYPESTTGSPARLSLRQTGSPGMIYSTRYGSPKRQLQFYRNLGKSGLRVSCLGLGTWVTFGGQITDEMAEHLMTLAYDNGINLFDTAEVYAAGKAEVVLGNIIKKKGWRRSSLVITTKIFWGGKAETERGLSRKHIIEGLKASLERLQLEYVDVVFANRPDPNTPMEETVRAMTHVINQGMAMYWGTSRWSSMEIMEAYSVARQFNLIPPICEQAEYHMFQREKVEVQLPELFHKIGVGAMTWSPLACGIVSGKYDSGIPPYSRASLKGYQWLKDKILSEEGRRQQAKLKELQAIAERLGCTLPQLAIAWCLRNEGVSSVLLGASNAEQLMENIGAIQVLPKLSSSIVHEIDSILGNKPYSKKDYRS

SMILES	cell count [1]	inhibition [1]	inhibition of aggregation [2]	nuclei count [2] [%]	inhibition [3]	nuclei count [3] [%]	fluorescence slope [4]	NADPH fluorescence slope [5]	fluorescence slope [6]	inhibition [7]	inhibition [8]
c1ccc(CCc2nn3c(Cn4cnc5ccccc54)nnc3s2)cc1	598	-3.3% (inactive)	-18% (inactive)	100	-29.5% (inactive)	97.5	-0.53 (inactive)	2.5e-05 (inactive)	0.00554 (inactive)	14.9% (inactive)	-3.65% (inactive)
Cc1c(=O)n(OCc2ccccn2)c2ccccc2[n+]1[O-]	208	-18.3% (inactive)	27.8% (inactive)	112	14.4% (inactive)	89.2	-0.412 (inactive)	-1.8e-05 (inactive)	0.00625 (inactive)	11.7% (inactive)	16.8% (inactive)
COc1cc(CNc2ccc(N3CCOCC3)c(C(=O)O)c2)ccc1OCC(N)=O	362	-2.2% (inactive)	-15.5% (inactive)	99.3	26.6% (inactive)	98.6	-0.343 (inactive)	0.000117 (inactive)	0.00665 (inactive)	5.32% (inactive)	9.86% (inactive)
Cc1ccc(C)c(OCC(O)CN2C(C)CCCC2C)c1 (stereo not drawn)	379	0% (inactive)	2.7% (inactive)	93.8	-71.2% (inactive)	117	-0.526 (inactive)	5e-05 (inactive)	0.00528 (inactive)	13.4% (inactive)	26.5% (inactive)
COC(=O)c1ccc(CNC(=O)COc2ccccc2Br)o1	712	-13.6% (inactive)	-7.2% (inactive)	110	0.2% (inactive)	81.7	-0.556 (inactive)	-8.6e-06 (inactive)	0.00463 (inactive)	5.53% (inactive)	1.32% (inactive)
C#CC(CO)N(CCN(Cc1ccccc1)C(C#C)CO)Cc1ccccc1 (stereo not drawn)	370	1.8% (inactive)	-12.5% (inactive)	104	-29.5% (inactive)	112	-0.329 (inactive)	-5.4e-05 (inactive)	0.00458 (inactive)	15.5% (inactive)	20.6% (inactive)
Cc1csc2nc3ccccc3c(=O)n12	270	3.9% (inactive)	-14.2% (inactive)	97.6	-48% (inactive)	119	-0.579 (inactive)	-1.2e-05 (inactive)	0.00358 (inactive)	4.9% (inactive)	-6.37% (inactive)
COCC(=O)N(Cc1ccc(OC)cc1)Cc1nc2ccccc2c(=O)[nH]1	351	6.5% (inactive)	-0.1% (inactive)	91.9	-57.4% (inactive)	117	-0.572 (inactive)	-4.4e-05 (inactive)	0.00687 (inactive)	17.3% (inactive)	26.3% (inactive)
O=S(=O)(Cc1ccc(Cl)cc1)Nc1ccc2c(c1)OCO2	291	-12.5% (inactive)	10.4% (inactive)	99.4	-35.3% (inactive)	123	-0.454 (inactive)	-5.8e-05 (inactive)	0.00401 (inactive)	7.86% (inactive)	9.38% (inactive)
CCOC(=O)c1cc2c(=O)n3cccc(C)c3nc2n(Cc2ccco2)c1=NC(=O)c1cccnc1	791	-1.1% (inactive)	1.7% (inactive)	108	-59.3% (inactive)	112	-0.439 (inactive)	-2e-05 (inactive)	0.00326 (inactive)	8% (inactive)	-0.151% (inactive)
O=c1cc(CSc2nnc(COc3ccc(Cl)cc3)o2)c2ccccc2[nH]1	544	-6.2% (inactive)	8% (inactive)	98.4	-46.6% (inactive)	153	-0.497 (inactive)	7.1e-08 (inactive)	0.00464 (inactive)	1.93% (inactive)	-11.9% (inactive)
c1ccc2nc(-c3nc4ccccc4[nH]3)ccc2c1	574	9.8% (inactive)	-19.5% (inactive)	85.8	-6.9% (inactive)	101	-0.551 (inactive)	-2.7e-05 (inactive)	0.00356 (inactive)	11.5% (inactive)	-35.5% (inactive)
O=C(CCCCC(=O)NCc1cccs1)NCc1cccs1	681	-12.6% (inactive)	-3.7% (inactive)	110	0.6% (inactive)	88.9	-0.571 (inactive)	3.2e-05 (inactive)	0.00493 (inactive)	-6.61% (inactive)	0.312% (inactive)
Cc1[nH]c(=O)[nH]c(=O)c1S(=O)(=O)N1c2ccc(F)cc2CCC1C (stereo not drawn)	307	-3.4% (inactive)	-5% (inactive)	112	-175% (inactive)	96.2	-0.461 (inactive)	-3.2e-05 (inactive)	0.00639 (inactive)	9.62% (inactive)	21.9% (inactive)
c1cncc(-c2nnc(SCCSc3nnc(-c4cccnc4)o3)o2)c1	301	-10% (inactive)	20.4% (inactive)	75.6	11.1% (inactive)	122	-0.345 (inactive)	-7.7e-06 (inactive)	0.00585 (inactive)	14.3% (inactive)	20.3% (inactive)
CCOC(=O)C1CCCN(C(=O)c2cccs2)C1 (stereo not drawn)	330	3.3% (inactive)	13.3% (inactive)	110	22% (inactive)	104	-0.456 (inactive)	-5e-05 (inactive)	0.0055 (inactive)	12.8% (inactive)	3.43% (inactive)
CCOC(=O)c1c(NCc2ccc3c(c2)OCO3)c2ccccc2[nH]c1=O	509	-9.9% (inactive)	16.6% (inactive)	94.1	-51.7% (inactive)	111	-0.252 (inactive)	-2.6e-05 (inactive)	0.00507 (inactive)	12.5% (inactive)	-13.3% (inactive)
CC12CN3CC(C)(CN(C1)C3c1ccc(Br)cc1)C2 (stereo not drawn)	565	-1.2% (inactive)	5.1% (inactive)	97.5	-50.4% (inactive)	96.1	-0.607 (inactive)	-4.3e-05 (inactive)	0.00246 (inactive)	13.8% (inactive)	13.4% (inactive)
Cc1ccc(Cn2ccc(NC(=O)c3noc4c3CCCC4)n2)cc1	246	-0.8% (inactive)	-6.8% (inactive)	97.7	44.7% (inactive)	117	-0.539 (inactive)	-3.2e-05 (inactive)	0.00747 (inactive)	10% (inactive)	-98.2% (inactive)
CCOC(=O)N1CCC2(CC1)CC(=O)c1c(ccc3oc(C(=O)O)c(C)c13)O2	313	-4.1% (inactive)	-17.7% (inactive)	99	-83.8% (inactive)	105	-0.413 (inactive)	-1.7e-05 (inactive)	0.00564 (inactive)	0.598% (inactive)	11.3% (inactive)
O=c1[nH]c(SCc2cc(=O)n3ccccc3n2)nc2c1CCC2	681	-8.4% (inactive)	-47.8% (inactive)	87.5	-123% (inactive)	106	-0.381 (inactive)	2.3e-05 (inactive)	0.00602 (inactive)	16.7% (inactive)	20.7% (inactive)
Cn1c(SCc2ccc3c(c2)OCO3)nnc1-c1ccccc1	344	9.8% (inactive)	15.3% (inactive)	93.9	-72.5% (inactive)	126	-0.526 (inactive)	4.8e-05 (inactive)	0.00602 (inactive)	-9.99% (inactive)	-38.3% (inactive)
CCOc1cc(N2CCOCC2)c(OCC)cc1NC(=O)CSc1cccc[n+]1[O-]	506	10.6% (inactive)	2.4% (inactive)	109	-56.8% (inactive)	115	-0.506 (inactive)	-0.000267 (inactive)	0.00543 (inactive)	15.1% (inactive)	18.2% (inactive)
COc1cccc(NS(=O)(=O)c2cc(C)sc2C)c1	311	-5.7% (inactive)	3.3% (inactive)	93	-57% (inactive)	113	-0.467 (inactive)	-1.8e-05 (inactive)	0.00503 (inactive)	3.14% (inactive)	24.9% (inactive)
CC(C(=O)c1ccccc1)n1cnc2ccccc2c1=O (stereo not drawn)	646	6.4% (inactive)	17.6% (inactive)	93	-0.6% (inactive)	96.9	-0.525 (inactive)	-1.2e-05 (inactive)	0.00459 (inactive)	1.21% (inactive)	10.7% (inactive)
CCOC(=O)c1cccc(NC(=O)CCn2nnc3ccccc32)c1	341	1.2% (inactive)	4.8% (inactive)	112	-4.7% (inactive)	118	-0.457 (inactive)	-2.8e-05 (inactive)	0.00454 (inactive)	18.4% (inactive)	8.84% (inactive)
CCOc1ccccc1NS(=O)(=O)c1c(C)noc1C	389	5.5% (inactive)	42.8% (inactive)	97.1	-3.1% (inactive)	111	-0.461 (inactive)	4.7e-05 (inactive)	0.00758 (inactive)	0.4% (inactive)	24.4% (inactive)
COc1cc2[nH]c(=O)n(CCCCCC(=O)N3CCN(c4ccccn4)CC3)c(=O)c2cc1OC	195	17.8% (inactive)	6% (inactive)	100	28.9% (inactive)	92.1	-0.216 (inactive)	-2.4e-05 (inactive)	0.00687 (inactive)	19.6% (inactive)	-1.9% (inactive)
